In ChEMBL document CHEMBL4513216, “Probing the Open Global Health Chemical Diversity Library for Multistage-Active Starting Points for Next-Generation Antimalarials” (ACS Infect Dis, 2020):

Test: Toxicity liver stage against HepG2, at 10uM
Type: cell-based
Design: test concentration 10 uM, cell line HepG2-A16-CD81EGFP
Settings: human, HepG2-A16-CD81EGFP cells; read-out: INHIBITION
Summary of the method: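 Uninfected HepG2-A16-CD81EGFP cells, 3 × 10^3 per well, 1536-well, plated on prespotted compound at 10 μM final, parasite-free screening media added to match infected plates; puromycin 10 μM positive, DMSO 0.5% negative; run in parallel with 48 h PbLuc assay at 37 °C, 5% CO2; viability by CellTiter-Glo luminescence, normalized to controls.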

SMILES | cytotoxicity at 10 µM
Fc1ccccc1Cc1noc(CN2CC[C@@H]3CCCC[C@H]3C2)n1 | -6.1%
CN1CC(=O)N(c2ccccc2)CC12CCN(S(C)(=O)=O)C2 (stereo not given) | -75.7%
COc1ncc(C(=O)N2CCC3(CC2)C(=O)Nc2ccccc23)cn1 | -140%
Cc1noc([C@H]2C[C@H]3OCC[C@H]3N(S(C)(=O)=O)C2)n1 | -115%
COc1cc(NC(=O)C2CC(=O)N(c3cccc(F)c3)C2)ncn1 (stereo not given) | -1.73%
COc1cccc(CN2CCC3(CCN(C(=O)C4CC=CC4)CC3)C2)c1 | -0.602%
Cc1ccc(-n2nnc(CC(=O)N3CCSCC3)c2C)cc1 | -13.1%
COC(=O)CN(C(=O)c1ccc(-n2ccnc2)cc1)C1CCCC1 | -7.28%
O=C(NCCCn1nc2ccccn2c1=O)NCC(C1CC1)C1CC1 | 6.01%
COc1coc(CN2CCCC(CCc3ccc(F)cc3)C2)cc1=O (stereo not given) | 2.16%
O=C(c1ccsc1)N1CCC2(CCN(Cc3ccccn3)C2=O)C1 (stereo not given) | -147%
COc1ccc(CN2CCC(O)(CN3CCCCC3)C2)c(C)c1 (stereo not given) | 7.5%
N#Cc1ccccc1OCCN1CCC(N2CCNC2=O)CC1 | -8.58%
CS(=O)(=O)CCN1CC(c2ccccc2)(c2ccccc2)CCC1=O | 0.623%
CCc1cc(N2CCN(C(C)=O)CC2)n2nc(C)c(C)c2n1 | 3.96%
CC1CN(C(=O)NCCc2nc(C(C)C)no2)CCO1 (stereo not given) | -0.745%
O=C(c1ccco1)N1CCO[C@@H]2CN(c3ccccc3)CC[C@@H]2C1 | -67.7%
Cc1ccc2nc(CNCCCN3CCCC3=O)cc(O)c2c1 | -1.14%
CN(Cc1nc(CC2CC2)no1)CC1Cc2ccccc2O1 (stereo not given) | -2.53%
CC(=O)NCc1cc2n(n1)CCN(Cc1cc(-c3ccccc3)no1)C2 | 7.12%
CC(C)Nc1cccc(CNC(=O)N2CCCC2)c1 | 1.98%
COc1cccc(CC(=O)NCc2cnc(C)nc2C2CCCN2C)c1 (stereo not given) | -7.47%

SMILES | cytotoxicity at 10 µM
Cc1nccn1CC(=O)N1CC(Cc2nccc3ccn(C)c23)C1 | -23.4%
CCN(c1ccc(C(=O)N2CCCC2)cc1)S(=O)(=O)CC | -9.75%
CC1c2ncc(CNC(=O)C3CC3)n2CCN1Cc1ccsc1 (stereo not given) | 1.06%
O=C(CC1CC1)N1C[C@@H]2CN(c3ccccc3)C(=O)[C@@H]2C1 | -1.48%
Cn1cc(N2CC3(CCN(CC4CCC4)CC3)OCC2=O)cn1 | -0.269%
O=C(CNCC1CCCN1c1cccnn1)NCCc1cccs1 (stereo not given) | -6.84%
COC(=O)COc1ccc(-c2noc(C3CCCO3)n2)cc1 (stereo not given) | 1.07%
Cc1ncc(CN2CCCC(c3cc(C(N)=O)[nH]n3)C2)s1 (stereo not given) | -27.7%
Cc1nc2sccn2c1C(=O)N1CCc2[nH]cnc2C1 | -6.11%
COc1ccc(NCc2c[nH]nc2-c2cccnc2)cc1 | -16.8%
COc1ccccc1Oc1ncccc1CNC(=O)C1(C)CCCNC1 (stereo not given) | -2.56%
Cc1ccc(CN2Cc3nnn(C)c3C(COCC3CC3)C2)s1 (stereo not given) | 4.27%
Cc1ccc(CC(=O)NC2CCN(c3cccc(Cl)c3)C2)cn1 (stereo not given) | 2.49%
CC(Cn1ccnc1)NCc1cc(Br)c2c(c1)OCO2 (stereo not given) | 12.9%
Cc1ccc(-c2cn[nH]c2C2CCCN(c3cc(N)ncn3)C2)cc1 (stereo not given) | 55.4%
Cc1cc(C)n(CC2CN(CC(=O)NC(C3CC3)C3CC3)CCO2)n1 (stereo not given) | -0.544%
CC(=O)N(C)CC(=O)NCC1(c2c(F)cccc2F)CCCC1 | -3.86%
CN1CCN(S(=O)(=O)c2cccc(S(=O)(=O)C3CCS(=O)(=O)C3)c2)CC1 (stereo not given) | 6.29%
CCn1cnnc1C1CCN(C(=O)c2ccc(C(=O)OC)s2)CC1 | -8.16%
CC(Cc1c(F)cccc1F)NC(=O)NCc1ncnn1C (stereo not given) | 12.9%
CCn1ccnc1CN1CCN(C(C)C(=O)NC2CCCCC2)CC1 (stereo not given) | -2.17%
CN(C)CC(=O)N1Cc2cc(-c3cc[nH]n3)ccc2C1c1cnco1 (stereo not given) | 21.4%

SMILES | cytotoxicity at 10 µM
CC(C)OCCS(=O)(=O)N1CCN(Cc2ccco2)CC1 | -11.3%
CCC1c2ccccc2CCN1CCCS(C)(=O)=O (stereo not given) | 1.75%
O=C(NS(=O)(=O)c1cnn(-c2ccccc2F)c1)c1ccoc1 | -5.2%
CC(C(=O)N1CCC(Cc2ccc(F)cc2)CC1)n1ccnc1 (stereo not given) | 4.57%
Cc1nnc2ccc(C(=O)N3CCSC(C)(C)C3)cn12 | -3.54%
COc1cccc(NC(=O)C(C)Cn2cc(Cl)cn2)c1 (stereo not given) | -1.47%
COc1ccc(C(C)NCc2cccs2)cc1Cn1cccn1 (stereo not given) | 10.2%
Cc1cnn(-c2ccc(S(N)(=O)=O)cc2F)c1 | 1.64%
CN(C(=O)Nc1cccnc1)C1CCN(c2ccc(Cl)cc2)CC1 | -2.46%
COc1cc(C(=O)Nc2c(C)noc2C)ccc1C | -15%
O=C(CCN1CCCCO1)NCc1cn2c(n1)SCC2 | 6.49%
CC(=O)N1C[C@H]2CNC[C@@]2(C(=O)NCCOc2ccccc2F)C1 | 2.8%
CC(c1cccc(-c2ccc(C(=O)O)cc2Cl)c1)N(C)C (stereo not given) | -2.25%
Cc1cnn(C2CN(CCOc3cccc(C#N)c3)C2)c1 | 5.62%
CNc1ncc(-c2csc(NC(=O)C[C@H]3COCCN3)n2)cn1 | -11.9%
CCOCC1CN(S(C)(=O)=O)Cc2cnn(CC3CCOCC3)c21 (stereo not given) | -0.851%
CCCn1nccc1C(=O)N1CCN(C2CCc3ccccc3C2)CC1 (stereo not given) | -130%
CNC(=O)C1(c2cnccn2)CCCN1C(=O)c1ccccc1C (stereo not given) | -16.5%
Cc1noc(C)c1-c1nc(C2CCCN(C(=O)CCN)C2)ccc1CO (stereo not given) | -2.53%
Cc1cc(C)c(CNC(=O)NCCCNc2ccccn2)c(=O)[nH]1 | -43%
CO[C@H]1C(=O)N(C)C2(CCNCC2)[C@@H]1C(=O)Nc1ccccc1 | 6.17%
NCCC(=O)NCC1(O)CCCN(c2ccnc3cccnc23)C1 (stereo not given) | 0.72%

SMILES | cytotoxicity at 10 µM
CCCc1nc(C)c(CN2CC3(CCOC3)CCC2=O)s1 (stereo not given) | -10.5%
CCCOC(=O)C(C)Sc1nnnn1C1CCOCC1 (stereo not given) | 18.1%
FC(F)(F)c1nnc2n1CCN(c1nc(C3CC3)ns1)C2 | 8.21%
CC(C)NC(=O)N1CCc2ncnc(-c3ccncc3)c2CC1 | -0.736%
COc1cccc(CN2CCCC2c2cccc(F)c2)c1OC (stereo not given) | 6.01%
CCC(C)n1cnc(S(=O)(=O)N(C)C)c1 (stereo not given) | -7.07%
O=C(Nc1cnn(CC(=O)N2CCCO2)c1)c1ccccc1 | -0.134%
CC(C)CNC(=O)N1CC[C@@H]2CN(Cc3cccnc3)S(=O)(=O)[C@@H]2CC1 | -93.6%
Cc1cc(C)c(CNC(=O)N2CCN(c3nccs3)CC2)c(=O)[nH]1 | -20.9%
COc1cc(N2C[C@@H]3COC[C@]3(COc3ccccn3)C2)ncn1 | 1.35%
CNc1cncc(C2CCCN2S(=O)(=O)c2ccccc2F)n1 (stereo not given) | -15.1%
CN(C)C(=O)N1CC2(CCN(CC3CC3)CC2)c2cc(F)ccc21 | -1.54%
CS(=O)(=O)N1CCCCC12CCCN(Cc1nccs1)C2 (stereo not given) | 9.94%
CCS(=O)(=O)c1ccc2oc([C@H]3CCN(Cc4ccncc4)C3)nc2c1 | 23.7%
CCOCCNC(=O)Nc1ccc(OCc2noc(C3CC3)n2)cc1 | 6.48%
CC1=NN(c2ccc(C(=O)OCCNC(=O)c3ccncc3)cc2)CC1 | -3.62%
CCC(CNC1CCN(C(C)=O)CC1)Oc1ccccc1Cl (stereo not given) | -13.4%
Cc1sc(-n2cnnn2)c(C(=O)NC(C)C)c1C | 2.83%
CCOC(=O)[C@]12CCCN(Cc3nccs3)C[C@H]1CN(C(C)=O)C2 | -2.99%
Cn1c(CCNC(=O)Nc2cn[nH]c2)nc2ccc(F)cc21 | -6.97%
CCOC(CC)C(=O)NCc1cccc(N2CCCCC2=O)c1 (stereo not given) | 5.12%
Cc1cccc(C(=O)Nc2c(C(=O)N(C)C)nn(C)c2C)c1 | 7.58%

SMILES | cytotoxicity at 10 µM
COC(=O)CCC(=O)N1CCC2(CN(Cc3ccccc3)C2)C1 | 12.3%
CC1c2ncc(COCC3CC3)n2CCN1S(=O)(=O)N(C)C (stereo not given) | 18.4%
Cc1ccc(S(=O)(=O)NC(=O)c2cc(S(C)(=O)=O)ccc2C)s1 | 14.1%
COc1cc(CN2CCCC2)ccc1OC12CCCN(CC1)C2 (stereo not given) | -2.87%
Cc1nc2c(c(N[C@@H](CO)C(N)=O)n1)Cc1ccccc1OC2 | 2.8%
COCC(=O)N1C[C@@H](CN2CCCN(C)CC2)[C@@H](CO)C1 | -3.85%
NC(=O)c1ccc(CN2CCC(N3CCCC3)CC2)cc1 | -2.3%
Cc1nc(-c2ccc(S(=O)(=O)N3CCOCC3)cc2)co1 | -9.52%
COCCOc1ccccc1CNCC1COC2(CCCC2)O1 (stereo not given) | -143%
COc1ccc(C(C)NS(=O)(=O)c2ccc3c(c2)CCC(=O)N3)cc1F (stereo not given) | -49.7%
N#CCc1ccc(OCC(=O)NS(=O)(=O)c2cccs2)cc1 | 13.6%
CC(=O)N1CC[C@@]2(O)CCCC[C@H]2[C@@H]1c1ccc2c(c1)OCO2 | 15.4%
CS(=O)(=O)N1CC[C@H]2O[C@@H](C(=O)NCc3ccco3)CC[C@H]21 | 4.23%
NC(=O)C1CCN(C(=O)c2ccn(-c3ccc(F)cc3)n2)CC1 | -1.34%
O=C(NCc1ccco1)N1CCOC(c2ccccc2Cl)C1 (stereo not given) | -1.91%
CCc1cnc(N2CCC(=O)N(CC3CC3)C(C(C)C)C2)nc1 (stereo not given) | -6.28%
NC(=O)NC(=O)CCn1ccc(-c2ccccc2)n1 | 5.2%
COc1nc2ccccc2cc1CN1CCCC(CNC(C)=O)C1 (stereo not given) | 1.9%
Cc1cc(F)c2c(c1)CCCN2Cc1cc(=O)n(C)c(=O)n1C | 8.1%
Cn1cc(CN2C[C@@H]3OCCN(CC4CCCC4)[C@@H]3C2)cn1 | -163%
Cc1nc[nH]c1CN1C[C@H]2CC[C@@H](C1)N(C(=O)CCc1cnn(C)c1)C2 | -14.1%
CN(Cc1nnc(C2CC2)n1C)C1CCN(CCc2cnn(C)c2)C1 (stereo not given) | -4.02%
